# Test results published in ChEMBL document CHEMBL2010803, “Novel NSAID 1-acyl-4-cycloalkyl/arylsemicarbazides and 1-acyl-5-benzyloxy/hydroxy carbamoylcarbazides as potential anticancer agents and antioxidants” (Eur J Med Chem, 2012).
# Active and inactive are the calls of the source. The rule behind the calls is not given here.
# What was measured:
# Influenza A virus [1] = experiment: Antiviral activity against Influenza A virus H3N2 infected in MDCK cells assessed as inhibition of virus-induced cytopathic effect at 0.32 to 100 uM; assay type: functional, organism-based
# Summary of the method: (§1)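 Confluent MDCK monolayers were infected in the presence of the compound at 100, 40, 8, 1.6 and 0.32 μM. Viral cytopathicity was scored once it was complete in untreated infected control cultures.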
# Coxsackievirus B4 [2] = experiment: Antiviral activity against Coxsackievirus B4 infected in human cervix carcinoma cells assessed as inhibition of virus-induced cytopathic effect at 0.32 to 100 uM; assay type: functional, organism-based
# Summary of the method: (§2)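 Confluent cell cultures were infected with 100 CCID50 of virus in the presence of test compound at 100, 40, 8, 1.6 and 0.32 μM. Cytopathic effect was scored once it was complete in untreated infected controls.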
# [3] = system: Human immunodeficiency virus 1; experiment: Antiviral activity against HIV1 3B infected in human CEM cells assessed as inhibition of virus-induced CEM giant cell formation at 0.32 to 100 uM after 4 days; assay type: functional, organism-based; details: CCRF-CEM
# Summary of the method: (§3)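 CEM cells (~3 × 10^5 cells/cm³) exposed to 100 CCID50/ml of virus and seeded into wells holding compound dilutions. Incubated 4 days at 37 °C, then giant cell formation examined microscopically.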
# [4] = system: Radical scavenging activity; experiment: Antioxidant activity assessed as DPPH free radical scavenging activity at 100 uM after 60 mins by spectrophotometric analysis; assay type: functional
# Summary of the method: (§4)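 0.05 mM DPPH in absolute ethanol mixed with an equal volume of compound in DMSO (final 100 μM). Shaken and left 20 or 60 min, then absorbance read at 517 nm and percent activity calculated. Three replicates, averaged.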
# Punta Toro virus = experiment: Antiviral activity against Punta Toro virus infected in african green monkey Vero cells assessed as inhibition of virus-induced cytopathic effect at 0.32 to 100 uM; assay type: functional, organism-based; summary of the method: as §2
# Feline coronavirus = experiment: Antiviral activity against Feline coronavirus infected in feline CRFK cells assessed as inhibition of virus-induced cytopathic effect at 0.32 to 100 uM; assay type: functional, organism-based; summary of the method: as §2
# Influenza B virus = experiment: Antiviral activity against Influenza B virus infected in MDCK cells assessed as inhibition of virus-induced cytopathic effect at 0.32 to 100 uM; assay type: functional, organism-based; summary of the method: as §1
# [5] = system: Radical scavenging activity; experiment: Antioxidant activity assessed as DPPH free radical scavenging activity at 100 uM after 20 mins by spectrophotometric analysis; assay type: functional; summary of the method: as §4
# Human respirovirus 3 = experiment: Antiviral activity against Parainfluenza virus 3 infected in african green monkey Vero cells assessed as inhibition of virus-induced cytopathic effect at 0.32 to 100 uM; assay type: functional, organism-based; summary of the method: as §2
# Sindbis virus = experiment: Antiviral activity against Sindbis virus infected in african green monkey Vero cells assessed as inhibition of virus-induced cytopathic effect at 0.32 to 100 uM; assay type: functional, organism-based; summary of the method: as §2
# Human alphaherpesvirus 2 = experiment: Antiviral activity against HSV2 G infected in human lung fibroblast assessed as inhibition of virus-induced cytopathic effect at 0.32 to 100 uM; assay type: functional, organism-based; details: strain G; summary of the method: as §2
# [6] = Antioxidant activity assessed as inhibition of AAPH-induced linoleic acid lipid peroxidation by measuring conjugated diene hydroperoxide level; assay type: functional; parameters: concentration or dose not given beside the values; details: dose or concentration not given here
# Summary of the method: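 Linoleic acid sodium salt (10 μL of 16 mM) in 0.05 M phosphate buffer pH 7.4 at 37 °C. Oxidation started under air with 50 μL of 40 mM AAPH. Conjugated diene hydroperoxide formation followed as absorbance rise at 234 nm; control contains the same DMSO level. At least triplicate.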
# Felid alphaherpesvirus 1 = experiment: Antiviral activity against Feline herpesvirus infected in feline CRFK cells assessed as inhibition of virus-induced cytopathic effect at 0.32 to 100 uM; assay type: functional, organism-based; summary of the method: as §2
# MCF7 = experiment: Cytostatic activity against human MCF7 cells after 72 hrs by MTT assay; assay type: functional, cell-based; details: MCF7, 72 h
# Summary of the method: (§5)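 Monolayers in DMEM with 10% FBS, 2 mM L-glutamine and penicillin/streptomycin, 37 °C, 5% CO2. Seeded at 1–3 × 10^4 cells/ml, then compound added in tenfold dilutions (10⁻⁸–10⁻⁴ M) for 72 h. MTT read at 570 nm; percent growth taken against time-zero and untreated controls. IC50 by linear regression; quadruplicate, at least two experiments.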
# [7] = system: Vesicular stomatitis virus; experiment: Antiviral activity against Vesicular stomatitis virus infected in human cervix carcinoma cells assessed as inhibition of virus-induced cytopathic effect at 0.32 to 100 uM; assay type: functional, organism-based
# Summary of the method: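 Confluent human cervix carcinoma (HeLa) cultures received 100 CCID50 of VSV together with the compound at 100, 40, 8, 1.6 or 0.32 μM. Cytopathicity was read at the point of full CPE in infected, untreated control wells.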
# [8] = system: Human immunodeficiency virus 2; experiment: Antiviral activity against HIV2 ROD infected in human CEM cells assessed as inhibition of virus-induced CEM giant cell formation at 0.32 to 100 uM after 4 days; assay type: functional, organism-based; details: ISOLATE ROD, CCRF-CEM; summary of the method: as §3
# [9] = system: Mammalian orthoreovirus 1; experiment: Antiviral activity against Reovirus-1 infected in african green monkey Vero cells assessed as inhibition of virus-induced cytopathic effect at 0.32 to 100 uM; assay type: functional, organism-based; summary of the method: as §2
# [10] = system: Vesicular stomatitis virus; experiment: Antiviral activity against VSV infected in human lung fibroblast assessed as inhibition of virus-induced cytopathic effect at 0.32 to 100 uM; assay type: functional, organism-based
# Human alphaherpesvirus 1 = experiment: Antiviral activity against HSV1 KOS infected in human lung fibroblast assessed as inhibition of virus-induced cytopathic effect at 0.32 to 100 uM; assay type: functional, organism-based; summary of the method: as §2
# NCI-H460 = experiment: Cytostatic activity against human NCI-H460 cells after 72 hrs by MTT assay; assay type: functional, cell-based; details: NCI-H460, 72 h; summary of the method: as §5
# Glycine max = experiment: Inhibition of soybean LOX assessed as conversion of sodium linoleate to 13- hydroperoxylinoleic acid at 100 uM
# [11] = system: Respiratory syncytial virus; experiment: Antiviral activity against RSV infected in human cervix carcinoma cells assessed as inhibition of virus-induced cytopathic effect at 0.32 to 100 uM; assay type: functional, organism-based; summary of the method: as §2
# Vaccinia virus = experiment: Antiviral activity against Vaccinia virus infected in human lung fibroblast assessed as inhibition of virus-induced cytopathic effect at 0.32 to 100 uM; assay type: functional, organism-based; details: Orthopoxvirus vaccinia
# L1210 = experiment: Cytostatic activity against mouse L1210 cells after 2 days by coulter counter analysis; assay type: functional, cell-based; details: L1210, 48 h
# Summary of the method: (§6)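 300,000–500,000 cells/ml mixed 1:1 with compound dilutions and incubated at 37 °C for 2 days (L1210) or 3 days (CEM, HeLa). Cell number counted with a Coulter counter; HeLa trypsinized before counting.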
# HaCaT = experiment: Cytostatic activity against human HaCaT cells after 72 hrs by MTT assay; assay type: ADME, cell-based; summary of the method: as §5
# Coxsackievirus B4 [12] = experiment: Antiviral activity against Coxsackievirus B4 infected in african green monkey Vero cells assessed as inhibition of virus-induced cytopathic effect at 0.32 to 100 uM; assay type: functional, organism-based; summary of the method: as §2
# Influenza A virus [13] = experiment: Antiviral activity against Influenza A virus H1N1 infected in MDCK cells assessed as inhibition of virus-induced cytopathic effect at 0.32 to 100 uM; assay type: functional, organism-based; summary of the method: as §1
# HCT-116 = experiment: Cytostatic activity against human HCT116 cells after 72 hrs by MTT assay; assay type: functional, cell-based; details: HCT-116, 72 h; summary of the method: as §5
# CCRF-CEM = experiment: Cytostatic activity against human CEM cells after 3 days by coulter counter analysis; assay type: functional, cell-based; details: 72 h; summary of the method: as §6
# HeLa = experiment: Cytostatic activity against human HeLa cells after 3 days by coulter counter analysis; assay type: functional, cell-based; details: 72 h; summary of the method: as §6
Structure (SMILES),inhibition (Influenza A virus [1]),inhibition (Coxsackievirus B4 [2]),inhibition [3],Activity [4],inhibition (Punta Toro virus),inhibition (Feline coronavirus),inhibition (Influenza B virus),Activity [5],inhibition (Human respirovirus 3),inhibition (Sindbis virus),inhibition (Human alphaherpesvirus 2),inhibition [6] [%],inhibition (Felid alphaherpesvirus 1),IC50 (MCF7) [µM],inhibition [7],inhibition [8],inhibition [9],inhibition [10],inhibition (Human alphaherpesvirus 1),IC50 (NCI-H460) [µM],also measured
CC(C(=O)NNC(=O)NCC1CCCCC1)c1cccc(Cc2ccccc2)c1 (configuration not stated),inactive,inactive,inactive,12%,inactive,inactive,inactive,5%,inactive,inactive,inactive,61,inactive,18,inactive,inactive,inactive,inactive,inactive,18,inhibition (Glycine max): 9%; inhibition [11]: inactive; inhibition (Vaccinia virus): inactive; IC50 (L1210): 22 µM; IC50 (HaCaT): 12 µM; inhibition (Coxsackievirus B4 [12]): inactive; inhibition (Influenza A virus [13]): inactive; IC50 (HCT-116): 16 µM; IC50 (CCRF-CEM): 20 µM
O=c1[nH]cc(F)c(=O)[nH]1 [FLUOROURACIL],,,,,,,,,,,,,,,,,,,,,IC50 (HaCaT): 0.3 µM
CC(C)Cc1ccc(C(C)C(=O)NNC(=O)NCCc2ccccc2)cc1 (configuration not stated),inactive,inactive,inactive,inactive,inactive,inactive,inactive,inactive,inactive,inactive,inactive,33,inactive,23,inactive,inactive,inactive,inactive,inactive,51,IC50 (HeLa): ≥ 250 µM; inhibition (Glycine max): inactive; inhibition [11]: inactive; inhibition (Vaccinia virus): inactive; IC50 (L1210): 180 µM; inhibition (Coxsackievirus B4 [12]): inactive; inhibition (Influenza A virus [13]): inactive; IC50 (HCT-116): 26 µM; IC50 (CCRF-CEM): 148 µM
CC(C)Cc1ccc(C(C)C(=O)NNC(=O)NCC2CCCCC2)cc1 (configuration not stated),inactive,inactive,inactive,6%,inactive,inactive,inactive,3%,inactive,inactive,inactive,16,inactive,13,inactive,inactive,inactive,inactive,inactive,29,IC50 (HeLa): 142 µM; inhibition (Glycine max): 25%; inhibition [11]: inactive; inhibition (Vaccinia virus): inactive; IC50 (L1210): 44 µM; inhibition (Coxsackievirus B4 [12]): inactive; inhibition (Influenza A virus [13]): inactive; IC50 (HCT-116): 21 µM; IC50 (CCRF-CEM): 26 µM
NNC(=O)NOCc1ccccc1,inactive,inactive,inactive,14%,inactive,inactive,inactive,6%,inactive,inactive,inactive,36,inactive,> 100,inactive,inactive,inactive,inactive,inactive,> 100,IC50 (HeLa): > 250 µM; inhibition (Glycine max): inactive; inhibition [11]: inactive; inhibition (Vaccinia virus): inactive; IC50 (L1210): > 250 µM; inhibition (Coxsackievirus B4 [12]): inactive; inhibition (Influenza A virus [13]): inactive; IC50 (HCT-116): > 100 µM; IC50 (CCRF-CEM): > 250 µM
